ChEMBL document CHEMBL1123129, “Hypolipidemic activity of indan-1,3-dione derivatives in rodents” (J Med Chem, 1985)
“And” between values parts separate entries of the source, which are not always exact repeats. Identical values can stand only once.

Experiments:
[1] = target: T1, ATP-citrate synthase (Mus musculus) (UniProt Q91V92); test: In Vitro evaluation for the CF1 liver enzyme activity on ATP-Citrate Lyase exchange at concentration 100 uM
T1 sequence (whole entry): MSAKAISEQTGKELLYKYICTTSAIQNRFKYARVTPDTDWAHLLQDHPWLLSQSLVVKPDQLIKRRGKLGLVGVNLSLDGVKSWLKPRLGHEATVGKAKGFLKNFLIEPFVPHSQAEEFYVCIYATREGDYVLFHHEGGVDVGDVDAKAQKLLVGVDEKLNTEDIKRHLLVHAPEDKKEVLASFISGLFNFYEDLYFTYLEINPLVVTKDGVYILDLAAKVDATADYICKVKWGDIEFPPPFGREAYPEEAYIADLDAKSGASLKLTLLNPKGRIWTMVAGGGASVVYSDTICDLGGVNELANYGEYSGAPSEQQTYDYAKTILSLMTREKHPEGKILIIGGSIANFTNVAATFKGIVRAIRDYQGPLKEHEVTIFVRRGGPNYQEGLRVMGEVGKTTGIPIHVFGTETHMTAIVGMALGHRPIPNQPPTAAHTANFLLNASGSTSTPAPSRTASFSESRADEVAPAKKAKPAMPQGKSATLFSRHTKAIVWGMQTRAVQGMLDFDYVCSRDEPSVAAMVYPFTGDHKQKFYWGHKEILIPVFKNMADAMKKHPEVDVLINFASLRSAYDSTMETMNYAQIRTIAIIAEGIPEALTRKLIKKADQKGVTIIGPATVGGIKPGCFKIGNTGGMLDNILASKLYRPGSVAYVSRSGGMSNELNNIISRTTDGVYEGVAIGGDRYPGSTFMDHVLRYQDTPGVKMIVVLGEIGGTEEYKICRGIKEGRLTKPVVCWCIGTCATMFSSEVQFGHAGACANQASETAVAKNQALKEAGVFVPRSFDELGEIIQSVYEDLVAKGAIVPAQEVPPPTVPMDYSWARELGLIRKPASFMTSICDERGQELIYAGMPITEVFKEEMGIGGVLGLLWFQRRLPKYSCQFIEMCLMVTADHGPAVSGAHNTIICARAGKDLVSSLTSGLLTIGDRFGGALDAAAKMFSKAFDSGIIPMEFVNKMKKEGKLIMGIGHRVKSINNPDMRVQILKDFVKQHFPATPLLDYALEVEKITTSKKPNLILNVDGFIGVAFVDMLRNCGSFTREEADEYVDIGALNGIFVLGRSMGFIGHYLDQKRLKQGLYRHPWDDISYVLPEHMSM
Outline: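 Liver was taken from CF1 male mice and made into 10% homogenates, which were incubated with test compound at 50, 100 or 200 µM. Each enzyme was assayed by its literature method, and protein was measured by Lowry. N = 6. Activity is expressed as % of untreated control ± SD.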

[2] = target: T2, 3-hydroxy-3-methylglutaryl-coenzyme A reductase (Mus musculus) (UniProt Q01237); test: In Vivo effect for the hypolipidemic activity on HMG-CoA reductase in CF1 mice after 16 days of oral administration at a dose of 40 mg/kg; assay type: organism-based; set-up: dose 40 mg/kg
T2 sequence (whole entry): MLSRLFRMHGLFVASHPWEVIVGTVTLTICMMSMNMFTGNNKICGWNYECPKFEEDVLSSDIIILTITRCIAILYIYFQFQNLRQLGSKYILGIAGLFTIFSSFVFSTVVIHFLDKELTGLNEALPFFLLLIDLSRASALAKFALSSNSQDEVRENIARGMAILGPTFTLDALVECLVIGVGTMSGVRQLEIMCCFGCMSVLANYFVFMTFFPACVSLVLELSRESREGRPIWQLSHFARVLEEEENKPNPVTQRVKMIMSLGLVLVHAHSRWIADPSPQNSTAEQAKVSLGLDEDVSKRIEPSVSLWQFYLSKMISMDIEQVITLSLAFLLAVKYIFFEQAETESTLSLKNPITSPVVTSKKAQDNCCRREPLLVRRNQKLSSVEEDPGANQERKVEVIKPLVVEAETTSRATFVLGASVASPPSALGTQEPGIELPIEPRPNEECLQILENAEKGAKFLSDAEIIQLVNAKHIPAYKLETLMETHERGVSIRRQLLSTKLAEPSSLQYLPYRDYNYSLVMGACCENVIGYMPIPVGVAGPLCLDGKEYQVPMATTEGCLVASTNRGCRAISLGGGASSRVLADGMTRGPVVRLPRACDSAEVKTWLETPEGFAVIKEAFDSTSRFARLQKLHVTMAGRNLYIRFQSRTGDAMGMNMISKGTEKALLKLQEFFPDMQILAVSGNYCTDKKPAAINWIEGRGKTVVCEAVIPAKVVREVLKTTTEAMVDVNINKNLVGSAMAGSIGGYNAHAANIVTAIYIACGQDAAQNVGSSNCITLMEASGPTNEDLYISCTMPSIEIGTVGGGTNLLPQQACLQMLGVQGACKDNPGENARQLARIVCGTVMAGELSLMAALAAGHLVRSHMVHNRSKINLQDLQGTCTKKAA
Outline: (§1)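 CF1 male mice are dosed orally at 10–60 mg/kg per day for 16 days, with 1% CMC as the control vehicle. Liver is homogenized at 10% in 0.25 M sucrose + 0.001 M EDTA, pH 7.2. Enzymes are assayed by literature methods, with Lowry protein. Activity is given as % of control (X ± SD, N = 6), with p from Student's t test.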

Mus musculus [3] = test: Compound was evaluated for the hypolipidemic activity in CF1 male mice at a dose of 20 mg/kg orally for Serum cholesterol at 16th day; assay type: functional; conditions: route oral
Outline: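 CF1 male mice received the agent orally in 1% CMC at 10–60 mg/kg per day. Tail-vein blood was taken on days 9 and 16. Serum cholesterol was measured by modified Liebermann–Burchard on duplicate 25-µL samples, and serum triglyceride on day 16 in duplicate 50-µL samples. Values are % of vehicle control, mean ± SD, N = 6; Student's t test.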

Rattus norvegicus [4] = test: Compound was evaluated for the hypolipidemic activity at 20 mg/kg per day orally for 14 days on neutral lipids content in rat feces.; assay type: functional; conditions: route oral
Outline: (§2)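 Male Sprague–Dawley rats were dosed orally for 14 days. Liver, small intestine and a 24-h fecal collection were lipid-extracted. Extracts were assayed for cholesterol (modified Liebermann–Burchard), triglyceride (enzymatic kit), neutral lipids, phospholipids and protein. Values are % of 1% CMC vehicle control, mean ± SD, N = 6.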

Rattus norvegicus [5] = test: Compound was evaluated for the hypolipidemic activity at 20 mg/kg per day orally for 14 days on protein content in rat lipoprotein chylomicron; assay type: functional; conditions: route oral
Outline: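 Male Sprague–Dawley rats (~300 g) were dosed orally each day. Blood was drawn from the abdominal vein. Lipoprotein fractions (chylomicron, VLDL, LDL, HDL) were separated by the Hatch–Lees and Havel methods. Each fraction was assayed for cholesterol, triglyceride (enzymatic kit), neutral lipids, phospholipids and Lowry protein. Values are % of 1% CMC vehicle control, N = 6.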

Rattus norvegicus [6] = test: Compound was evaluated for the hypolipidemic activity at 20 mg/kg per day orally for 14 days on cholesterol content in rat liver; assay type: functional; conditions: route oral; outline: as §2
Mus musculus [7] = test: In Vivo effect for the hypolipidemic activity on phosphatidate phosphohydrolase in CF1 mice after 16 days administered orally at a dose of 10 mg/kg; assay type: organism-based; set-up: dose 10 mg/kg; outline: as §1
Mus musculus [8] = test: In Vivo effect for the hypolipidemic activity on phosphatidate phosphohydrolase in CF1 mice after 16 days administered orally at a dose of 40 mg/kg; assay type: organism-based; set-up: dose 40 mg/kg; outline: as §1

COc1ccc(C2C(=O)c3ccccc3C2=O)cc1 [ANISINDIONE]
Control [1]: 51% | Control [2]: 114% | Control (Mus musculus [3]): 62% | Control (Rattus norvegicus [4]): 101% | Control (Rattus norvegicus [5]): 118% | Control (Rattus norvegicus [6]): 69% and 84% | Control (Mus musculus [7]): 53% | Control (Mus musculus [8]): 57%
